Experimental data as given in ChEMBL document CHEMBL3611989, “Discovery and characterization of aryl isonitriles as a new class of compounds versus methicillin- and vancomycin-resistant Staphylococcus aureus” (Eur J Med Chem, 2015).
In brackets after ≈: the same amount, converted by molar mass.

What was measured:
Staphylococcus aureus [1] = test: Bactericidal activity against methicillin-resistant Staphylococcus aureus USA300; assay type: functional
Staphylococcus aureus [2] = test: Antimicrobial activity against methicillin-resistant Staphylococcus aureus USA500 assessed as reduction in bacterial growth incubated for 18 to 20 hrs at 37 degC by broth microdilution method; assay type: functional
How it was run: (§1)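 Modified CLSI broth microdilution. Bacterial suspension of about 1 × 10^5 CFU/mL in tryptic soy broth. Each agent was added in triplicate to the first row and serially diluted down the plate. Plates were incubated at 37 °C for 18-20 h. MIC was read as the lowest concentration with no visible growth.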

J774 [3] = assay type: cell-based; settings: mouse, j774, 2 h, 128 µM
Staphylococcus aureus [4] = test: Antimicrobial activity against methicillin-sensitive Staphylococcus aureus NRS72 assessed as reduction in bacterial growth incubated for 18 to 20 hrs at 37 degC by broth microdilution method; assay type: functional; how it was run: as §1
Staphylococcus aureus [5] = test: Antimicrobial activity against methicillin-resistant Staphylococcus aureus USA100 assessed as reduction in bacterial growth incubated for 18 to 20 hrs at 37 degC by broth microdilution method; assay type: functional; how it was run: as §1
Staphylococcus aureus [6] = test: Antimicrobial activity against vancomycin-resistant Staphylococcus aureus VRS2 assessed as reduction in bacterial growth incubated for 18 to 20 hrs at 37 degC by broth microdilution method; assay type: functional; how it was run: as §1
Staphylococcus aureus [7] = test: Antimicrobial activity against vancomycin-intermediate-resistant Staphylococcus aureus NRS1 assessed as reduction in bacterial growth incubated for 18 to 20 hrs at 37 degC by broth microdilution method; assay type: functional; how it was run: as §1
J774 [8] = test: Cytotoxicity against mouse J774 cells assessed as reduction in cell viability at 32 uM incubated for 2 hrs by MTS assay; assay type: cell-based; settings: j774, 2 h
How it was run: (§2)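 Murine J774 macrophages grown in DMEM with 10% FBS at 37 °C, 5% CO2. Compounds were tested in triplicate at 16, 32, 64 and 128 μM for 2 h, with DMSO-matched vehicle controls. MTS reagent was then added and absorbance read at OD490. Viability is given as percent of DMSO-treated cells (mean of triplicate ± standard deviation), compared by paired t-test (P < 0.05).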

J774 [9] = test: Cytotoxicity against mouse J774 cells assessed as reduction in cell viability at 64 uM incubated for 2 hrs by MTS assay; assay type: cell-based; settings: j774, 2 h; how it was run: as §2
Staphylococcus aureus [10] = test: Antimicrobial activity against methicillin-resistant Staphylococcus aureus USA300 assessed as reduction in bacterial growth incubated for 18 to 20 hrs at 37 degC by broth microdilution method; assay type: functional; how it was run: as §1
Staphylococcus aureus [11] = test: Antimicrobial activity against methicillin-resistant Staphylococcus aureus USA700 assessed as reduction in bacterial growth incubated for 18 to 20 hrs at 37 degC by broth microdilution method; assay type: functional; how it was run: as §1
Staphylococcus aureus [12] = test: Antimicrobial activity against methicillin-resistant Staphylococcus aureus NRS119 assessed as reduction in bacterial growth incubated for 18 to 20 hrs at 37 degC by broth microdilution method; assay type: functional; how it was run: as §1
Staphylococcus aureus [13] = test: Antimicrobial activity against methicillin-resistant Staphylococcus aureus USA200 assessed as reduction in bacterial growth incubated for 18 to 20 hrs at 37 degC by broth microdilution method; assay type: functional; how it was run: as §1
[14] = Kinetic solubility of the compound in PBS; assay type: physicochemical; settings: read-out: Kinetic_solubility
[15] = Metabolic stability in human liver microsomes assessed as compound remaining incubated for 60 mins in presence of NADPH; assay type: ADME; settings: read-out: Stability
[16] = Metabolic stability in human liver microsomes assessed as compound remaining incubated for 60 mins in absence of NADPH; assay type: ADME; settings: read-out: Stability
J774 [17] = test: Cytotoxicity against mouse J774 cells assessed as reduction in cell viability up to 64 uM incubated for 2 hrs by MTS assay; assay type: cell-based; settings: j774, 2 h; how it was run: as §2
[18] = Selectivity index, ratio of cytotoxicity against mouse J774 cells by MTS assay to MIC for methicillin-resistant Staphylococcus aureus; assay type: toxicity, cell-based; settings: read-out: Selectivity Index

| Structure (SMILES) | MBC (Staphylococcus aureus [1]) [µM] | MIC (Staphylococcus aureus [2]) [µM] | Activity (J774 [3]) | MIC (Staphylococcus aureus [4]) [µM] | MIC (Staphylococcus aureus [5]) [µM] | MIC (Staphylococcus aureus [6]) [µM] | MIC (Staphylococcus aureus [7]) [µM] | Activity (J774 [8]) | Activity (J774 [9]) | MIC (Staphylococcus aureus [10]) [µM] | MIC (Staphylococcus aureus [11]) [µM] | MIC (Staphylococcus aureus [12]) [µM] | MIC (Staphylococcus aureus [13]) [µM] | solubility kinetic [14] [µM] | remaining at 1 h [15] [%] | remaining at 1 h [16] [%] | Activity (J774 [17]) | selectivity ratio [18] |
| --- | --- | --- | --- | --- | --- | --- | --- | --- | --- | --- | --- | --- | --- | --- | --- | --- | --- | --- |
| [C-]#[N+]c1ccccc1/C=C(\CC)c1ccccc1 | > 128 | 32 (≈ 7.47 µg/mL) | Non-toxic | 8 (≈ 1.87 µg/mL) | 8 (≈ 1.87 µg/mL) | 32 (≈ 7.47 µg/mL) | 8 (≈ 1.87 µg/mL) | Non-toxic | Non-toxic | 32 (≈ 7.47 µg/mL) | 8 (≈ 1.87 µg/mL) | 64 (≈ 14.9 µg/mL) | 16 (≈ 3.73 µg/mL) | – | – | – | – | – |
| [C-]#[N+]c1ccccc1/C=C/c1ccccc1 | – | 32 (≈ 6.57 µg/mL) | Toxic | – | 2 (≈ 0.411 µg/mL) | 32 (≈ 6.57 µg/mL) | 2 (≈ 0.411 µg/mL) | Non-toxic | Non-toxic | 4 (≈ 0.821 µg/mL) | 4 (≈ 0.821 µg/mL) | 4 (≈ 0.821 µg/mL) | 4 (≈ 0.821 µg/mL) | 15.6 (≈ 3.2 µg/mL) | 24 | 51 | Non-toxic | 16 |
| [C-]#[N+]c1ccccc1/C=C/c1ccc(OC)cc1 | – | > 128 | Toxic | 4 (≈ 0.941 µg/mL) | 8 (≈ 1.88 µg/mL) | 32 (≈ 7.53 µg/mL) | 4 (≈ 0.941 µg/mL) | Non-toxic | Non-toxic | 16 (≈ 3.76 µg/mL) | 8 (≈ 1.88 µg/mL) | 32 (≈ 7.53 µg/mL) | 2 (≈ 0.471 µg/mL) | – | – | – | – | – |
| [C-]#[N+]c1ccccc1/C=C/c1cccc(OC)c1 | – | 32 (≈ 7.53 µg/mL) | Non-toxic | 8 (≈ 1.88 µg/mL) | 8 (≈ 1.88 µg/mL) | 32 (≈ 7.53 µg/mL) | 4 (≈ 0.941 µg/mL) | Non-toxic | Non-toxic | 16 (≈ 3.76 µg/mL) | 16 (≈ 3.76 µg/mL) | 32 (≈ 7.53 µg/mL) | 4 (≈ 0.941 µg/mL) | – | – | – | – | – |
| [C-]#[N+]c1ccccc1/C=C/c1ccccc1OC | – | 8 (≈ 1.88 µg/mL) | Toxic | 8 (≈ 1.88 µg/mL) | 8 (≈ 1.88 µg/mL) | 16 (≈ 3.76 µg/mL) | 4 (≈ 0.941 µg/mL) | Non-toxic | Non-toxic | 8 (≈ 1.88 µg/mL) | 8 (≈ 1.88 µg/mL) | 16 (≈ 3.76 µg/mL) | 8 (≈ 1.88 µg/mL) | – | – | – | – | – |
| [C-]#[N+]c1ccccc1/C=C/c1ccc(F)cc1 | – | 16 (≈ 3.57 µg/mL) | Toxic | 4 (≈ 0.893 µg/mL) | 8 (≈ 1.79 µg/mL) | 32 (≈ 7.14 µg/mL) | 4 (≈ 0.893 µg/mL) | Non-toxic | Non-toxic | 8 (≈ 1.79 µg/mL) | 8 (≈ 1.79 µg/mL) | 16 (≈ 3.57 µg/mL) | 2 (≈ 0.446 µg/mL) | – | – | – | – | – |
| [C-]#[N+]c1ccccc1/C=C/c1ccccc1F | – | 16 (≈ 3.57 µg/mL) | Toxic | 4 (≈ 0.893 µg/mL) | 8 (≈ 1.79 µg/mL) | 32 (≈ 7.14 µg/mL) | 4 (≈ 0.893 µg/mL) | Non-toxic | Non-toxic | 16 (≈ 3.57 µg/mL) | 8 (≈ 1.79 µg/mL) | 32 (≈ 7.14 µg/mL) | 2 (≈ 0.446 µg/mL) | – | – | – | – | – |
| [C-]#[N+]c1ccccc1/C=C/c1cccc(F)c1 | – | 128 (≈ 28.6 µg/mL) | Toxic | 8 (≈ 1.79 µg/mL) | 16 (≈ 3.57 µg/mL) | 128 (≈ 28.6 µg/mL) | 8 (≈ 1.79 µg/mL) | Non-toxic | Toxic | 32 (≈ 7.14 µg/mL) | 16 (≈ 3.57 µg/mL) | 128 (≈ 28.6 µg/mL) | 16 (≈ 3.57 µg/mL) | – | – | – | – | – |
| [C-]#[N+]c1ccccc1/C=C/c1ccc(C(F)(F)F)cc1 | – | 16 (≈ 4.37 µg/mL) | Toxic | 4 (≈ 1.09 µg/mL) | 4 (≈ 1.09 µg/mL) | 16 (≈ 4.37 µg/mL) | 2 (≈ 0.547 µg/mL) | Non-toxic | Non-toxic | 8 (≈ 2.19 µg/mL) | 2 (≈ 0.547 µg/mL) | 16 (≈ 4.37 µg/mL) | 2 (≈ 0.547 µg/mL) | – | – | – | – | – |
| [C-]#[N+]c1ccccc1/C=C/c1ccccc1C(F)(F)F | – | 16 (≈ 4.37 µg/mL) | Toxic | 8 (≈ 2.19 µg/mL) | 16 (≈ 4.37 µg/mL) | 32 (≈ 8.74 µg/mL) | 8 (≈ 2.19 µg/mL) | Non-toxic | Non-toxic | 32 (≈ 8.74 µg/mL) | 16 (≈ 4.37 µg/mL) | > 128 | 16 (≈ 4.37 µg/mL) | – | – | – | – | – |
| [C-]#[N+]c1ccccc1/C=C/c1ccc(C)cc1 | – | 32 (≈ 7.02 µg/mL) | Toxic | 16 (≈ 3.51 µg/mL) | 4 (≈ 0.877 µg/mL) | 32 (≈ 7.02 µg/mL) | 4 (≈ 0.877 µg/mL) | Non-toxic | Non-toxic | 16 (≈ 3.51 µg/mL) | 8 (≈ 1.75 µg/mL) | 64 (≈ 14 µg/mL) | 4 (≈ 0.877 µg/mL) | – | – | – | – | – |
| [C-]#[N+]c1ccccc1/C=C/c1ccccn1 | – | 64 (≈ 13.2 µg/mL) | Toxic | 64 (≈ 13.2 µg/mL) | 64 (≈ 13.2 µg/mL) | 32 (≈ 6.6 µg/mL) | 64 (≈ 13.2 µg/mL) | Non-toxic | Non-toxic | 16 (≈ 3.3 µg/mL) | 32 (≈ 6.6 µg/mL) | 128 (≈ 26.4 µg/mL) | 64 (≈ 13.2 µg/mL) | – | – | – | – | – |
| [C-]#[N+]c1ccccc1/C=C/c1cccnc1 | – | 32 (≈ 6.6 µg/mL) | Non-toxic | 64 (≈ 13.2 µg/mL) | 32 (≈ 6.6 µg/mL) | 32 (≈ 6.6 µg/mL) | 64 (≈ 13.2 µg/mL) | Non-toxic | Non-toxic | 16 (≈ 3.3 µg/mL) | 32 (≈ 6.6 µg/mL) | 64 (≈ 13.2 µg/mL) | 32 (≈ 6.6 µg/mL) | – | – | – | – | – |
| [C-]#[N+]c1cccc(/C=C/c2ccccc2)c1 | – | > 128 | Toxic | 16 (≈ 3.28 µg/mL) | 32 (≈ 6.57 µg/mL) | 32 (≈ 6.57 µg/mL) | 32 (≈ 6.57 µg/mL) | Non-toxic | Non-toxic | 16 (≈ 3.28 µg/mL) | 16 (≈ 3.28 µg/mL) | 64 (≈ 13.1 µg/mL) | 32 (≈ 6.57 µg/mL) | – | – | – | – | – |
| CC/C(=C\c1ccccc1)c1ccccc1 | – | > 128 | Toxic | > 128 | > 128 | > 128 | > 128 | Non-toxic | Non-toxic | > 128 | > 128 | > 128 | > 128 | – | – | – | Non-toxic | – |
| CC(=O)CC(c1ccccc1)c1c(O)c2ccccc2oc1=O (stereo not drawn) [WARFARIN] | – | – | – | – | – | – | – | – | – | – | – | – | – | – | 93 | 94 | – | – |
